Each block holds one compound with its values, some of them ahead of it.
Tests used:
[1] = Drug level in anesthetized Sprague-Dawley rat plasma at 5 mg/kg, iv after 3 mins; type: ADME, organism-based; set-up: dose 5 mg/kg, route intravenous
How it was run: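 Male SD rats under inactin (100 mg/kg). Femoral artery catheter for pressure, femoral vein for dosing, left ventricular catheter via the carotid for LVP; LV dp/dt_max derived from LVP. Vehicle (60% propylene glycol/water, 1 mL/kg) given first, compound 45 min later. Values are % change from baseline at 3 min after 5 mg/kg iv, with blood drawn at 3 min; n = 2–3.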

[2] = Drug level in mdr1a expressing wild type CF1 mouse plasma at 10 mg/kg, po after 2 hrs; type: ADME, organism-based; set-up: dose 10 mg/kg, route oral
How it was run: (§1)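 CF-1 mice, mdr1a (−/−) and (+/+), dosed orally at 10 mg/kg; brain and plasma concentrations taken 2 h after dosing; mean of n = 3.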

[3] = Drug level in mdr1a deficient CF1 mouse plasma at 10 mg/kg, po after 2 hrs; type: ADME, organism-based; set-up: dose 10 mg/kg, route oral; how it was run: as §1
[4] = Drug level in anesthetized Beagle dog plasma at 5 mg/kg, iv infused over 10 mins measured immediately after end of dosing; type: ADME, organism-based, Canis lupus familiaris; set-up: dose 5 mg/kg, route intravenous
How it was run: (§2)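 Dogs were anesthetized and, after surgery, stabilized at least 1 h before baseline readings. Doses of 1, 2 and 5 mg/kg were infused iv over 10 min each (cumulative 1, 3, 8 mg/kg). QTc, MAP, LVSP, CO, HR and LV dp/dt_max were read at 0, 10 and 20 min as maximum % change from baseline. Plasma was sampled at the end of each dosing period; n = 3.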

[5] = Drug level in anesthetized Beagle dog plasma at 2 mg/kg, iv infused over 10 mins measured immediately after end of dosing; type: ADME, organism-based, Canis lupus familiaris; set-up: dose 2 mg/kg, route intravenous; how it was run: as §2
[6] = Drug level in anesthetized Beagle dog plasma at 1 mg/kg, iv infused over 10 mins measured immediately after end of dosing; type: ADME, organism-based, Canis lupus familiaris; set-up: dose 1 mg/kg, route intravenous; how it was run: as §2
[7] = Drug level in Sprague-Dawley rat plasma at 10 mg/kg, po after 2 hrs; type: ADME, organism-based; set-up: dose 10 mg/kg, route oral
How it was run: (§3)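 SD rats dosed orally at 10 mg/kg; brain (nmol/g) and plasma levels measured 2 h later.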

Brain [8] = experiment: Drug level in Sprague-Dawley rat brain at 10 mg/kg, po after 2 hrs; type: ADME, organism-based; set-up: dose 10 mg/kg, route oral; settings: in vivo; how it was run: as §3
[9] = Ratio of drug level in brain to plasma of Sprague-Dawley rat at 10 mg/kg, po after 2 hrs; type: ADME, organism-based; set-up: dose 10 mg/kg, route oral; settings: read-out: BPR
How it was run: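 Sprague-Dawley rats were dosed orally at 10 mg/kg. Brain (nmol/g) and plasma concentrations were measured 2 h later, and the brain-to-plasma ratio was taken from these.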

[10] = Cmax in rhesus monkey at 1 mg/kg, po and 0.3 mg/kg, iv; type: ADME, organism-based, Macaca mulatta; settings: in vivo
How it was run: (§4)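 PK in rats (oral 3 mg/kg, iv 1 mg/kg) and rhesus monkeys (oral 1 mg/kg, iv 0.3 mg/kg); values are means of n = 3.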

[11] = Bioavailability in rhesus monkey at 1 mg/kg, po and 0.3 mg/kg, iv; type: ADME, organism-based, Macaca mulatta; settings: in vivo
[12] = Volume of distribution at steady state in rhesus monkey at 1 mg/kg, po and 0.3 mg/kg, iv; type: ADME, organism-based, Macaca mulatta; settings: in vivo, read-out: Vdss
How it was run: (§5)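 Pharmacokinetic parameters are the mean of n = 3 animals. Rats were dosed 1 mg/kg iv and 3 mg/kg po; rhesus monkeys 0.3 mg/kg iv and 1 mg/kg po.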

[13] = AUC (0 to infinity) in rhesus monkey at 1 mg/kg, po; type: ADME, organism-based, Macaca mulatta; set-up: time infinity, dose 1 mg/kg, route oral; settings: plasma; how it was run: as §4
[14] = Bioavailability in Sprague-Dawley rat at 3 mg/kg, po and 1 mg/kg, iv; type: ADME, organism-based; settings: in vivo; how it was run: as §4
[15] = AUC (0 to infinity) in Sprague-Dawley rat at 3 mg/kg, po; type: ADME, organism-based; set-up: time infinity, dose 3 mg/kg, route oral; settings: plasma; how it was run: as §4
[16] = Cmax in Sprague-Dawley rat at 3 mg/kg, po and 1 mg/kg, iv; type: ADME, organism-based; settings: in vivo; how it was run: as §4
[17] = Volume of distribution at steady state in Sprague-Dawley rat at 3 mg/kg, po and 1 mg/kg, iv; type: ADME, organism-based; settings: in vivo, read-out: Vdss; how it was run: as §5
Brain [18] = experiment: Drug level in mdr1a expressing wild type CF1 mouse brain at 10 mg/kg, po after 2 hrs; type: ADME, organism-based; set-up: dose 10 mg/kg, route oral; settings: in vivo; how it was run: as §1
Brain [19] = experiment: Drug level in mdr1a deficient CF1 mouse brain at 10 mg/kg, po after 2 hrs; type: ADME, organism-based; set-up: dose 10 mg/kg, route oral; settings: in vivo; how it was run: as §1
[20] = Ratio of drug level in brain to plasma in mdr1a expressing wild type CF1 mouse at 10 mg/kg, po after 2 hrs; type: ADME, organism-based; set-up: dose 10 mg/kg, route oral; settings: read-out: BPR
How it was run: (§6)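 P-gp-deficient mdr1a (−/−) and wild-type mdr1a (+/+) CF-1 mice were dosed orally at 10 mg/kg. Brain (nmol/g) and plasma levels were taken 2 h post-dose, n = 3. The ratio was calculated from the mean values.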

[21] = Ratio of drug level in brain to plasma in mdr1a deficient CF1 mouse at 10 mg/kg, po after 2 hrs; type: ADME, organism-based; set-up: dose 10 mg/kg, route oral; settings: read-out: BPR; how it was run: as §6

Structure (SMILES): C[C@@H]1NC(c2cccc(S(N)(=O)=O)c2)=N[C@@]1(c1ccc(F)cc1)c1ccc(F)nc1
concentration at 0.05 h [1]: 4.9 µM

Structure (SMILES): C[C@@H]1NC(c2cccc(O)n2)=NC1(c1ccc(F)cc1)c1ccc(F)cc1
concentration at 0.05 h [1]: 2.6 µM

Structure (SMILES): C[C@@H]1NC(c2ccc(=O)n(C(F)F)c2)=N[C@@]1(c1ccc(F)cc1)c1ccc(F)nc1
concentration at 2 h [2]: 8.36 µM
concentration at 2 h [3]: 7.01 µM
concentration at 10 min [4]: 26.9 µM
concentration at 10 min [5]: 14.3 µM
concentration at 10 min [6]: 7.7 µM
concentration at 2 h [7]: 2.2 µM
Drug uptake (Brain [8]): 0.91 nmol/g
Kp at 2 h [9]: 0.42
Cmax [10]: 0.64 µM
bioavailability [11]: 92%
Vd [12]: 3.8 L/kg
AUC(0-inf) [13]: 11 µM·h
bioavailability [14]: 92%
AUC(0-inf) [15]: 4.8 µM·h
Cmax [16]: 1.1 µM
Vd [17]: 2.6 L/kg
Drug uptake (Brain [18]): 4 nmol/g
Drug uptake (Brain [19]): 14.8 nmol/g
Kp at 2 h [20]: 0.48
Kp at 2 h [21]: 2.05

Now from value to compound:

concentration at 0.05 h [1]: 5.3 µM
Structure (SMILES): C[C@@H]1NC(c2cccc(=O)[nH]2)=N[C@@]1(c1ccc(F)cc1)c1ccc(F)nc1

concentration at 0.05 h [1]: 4.3 µM
Structure (SMILES): C[C@@H]1NC(c2ccnc(C#N)c2)=N[C@@]1(c1ccc(F)cc1)c1ccc(F)nc1

concentration at 0.05 h [1]: 6.3 µM
Structure (SMILES): C[C@@H]1NC(c2cc(C#N)ccn2)=N[C@@]1(c1ccc(F)cc1)c1ccc(F)nc1

concentration at 0.05 h [1]: 5.1 µM
Structure (SMILES): C[C@@H]1NC(c2cnccn2)=N[C@@]1(c1ccc(F)cc1)c1ccc(F)nc1
